Measured values from ChEMBL document CHEMBL2384936, “Synthesis and evaluation of antimicrobial activity of hydrazones derived from 3-oxido-1H-imidazole-4-carbohydrazides” (Eur J Med Chem, 2013).
≈ marks a conversion by molar mass, not a printed value. Calls of active or inactive are those of the source. The calls are words filed in the database; no cut-off is given here.

What was measured:
Type in all cases: functional
[1] = system: Staphylococcus epidermidis; assay: Bactericidal activity against Staphylococcus epidermidis ATCC 12228 after 18 hrs by broth microdilution method; settings: ATCC 12228, 18 h
In short: (§1)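 Broth microdilution, then contents of wells without visible growth plated onto Mueller–Hinton agar and incubated 35 °C for 18 h. Triplicates, per CLSI.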

[2] = system: Staphylococcus aureus; assay: Bactericidal activity against Staphylococcus aureus ATCC 29213 after 18 hrs by broth microdilution method; settings: ATCC 29213, 18 h; in short: as §1
[3] = system: Staphylococcus aureus; assay: Bactericidal activity against Staphylococcus aureus ATCC 6538 after 18 hrs by broth microdilution method; settings: ATCC 6538, 18 h; in short: as §1
[4] = system: Escherichia coli; assay: Bactericidal activity against Escherichia coli NCTC 8192 after 18 hrs by broth microdilution method; in short: as §1
[5] = system: Staphylococcus epidermidis; assay: Antibacterial activity against Staphylococcus epidermidis ATCC 12228 assessed as growth inhibition after 18 hrs by broth microdilution method; settings: ATCC 12228, 18 h
In short: (§2)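 Frozen stocks (-80 °C, tryptic soy broth with 15% glycerol); S. aureus subcultured on blood agar and identified by catalase, coagulase and clumping factor. Inoculum at 0.5 McFarland. MIC = lowest concentration preventing growth; triplicates, per CLSI.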

[6] = system: Staphylococcus aureus; assay: Antibacterial activity against Staphylococcus aureus ATCC 29213 assessed as growth inhibition after 18 hrs by broth microdilution method; settings: ATCC 29213, 18 h
In short: (§3)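 Broth microdilution in Mueller–Hinton broth with 1–600 µg/mL compound added from DMSO stocks. Inoculum adjusted to 0.5 McFarland. Strains stored at -80 °C and subcultured on blood agar before use. Incubation 37 °C for 18 h with OD600 read. MIC taken as the lowest concentration preventing growth, run in triplicate following CLSI. Vancomycin and oxacillin served as controls.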

[7] = system: Staphylococcus aureus; assay: Antibacterial activity against Staphylococcus aureus ATCC 6538 assessed as growth inhibition after 18 hrs by broth microdilution method; settings: ATCC 6538, 18 h; in short: as §3
[8] = system: Escherichia coli; assay: Antibacterial activity against Escherichia coli NCTC 8192 assessed as growth inhibition after 18 hrs by broth microdilution method; in short: as §2
[9] = system: Staphylococcus aureus; assay: Bactericidal activity against Staphylococcus aureus isolate D20 derived from bone after 18 hrs by broth microdilution method; settings: isolate D20, 18 h; in short: as §1
[10] = system: Staphylococcus aureus; assay: Bactericidal activity against Staphylococcus aureus isolate D17 derived from bone after 18 hrs by broth microdilution method; settings: isolate D17, 18 h; in short: as §1
[11] = system: Staphylococcus aureus; assay: Bactericidal activity against Staphylococcus aureus isolate D15 derived from bone after 18 hrs by broth microdilution method; settings: isolate D15, 18 h; in short: as §1
[12] = system: Staphylococcus aureus; assay: Bactericidal activity against Staphylococcus aureus isolate D14 derived from bone after 18 hrs by broth microdilution method; settings: isolate D14, 18 h; in short: as §1
[13] = system: Staphylococcus aureus; assay: Bactericidal activity against Staphylococcus aureus isolate F12 derived from ulcer and furuncle after 18 hrs by broth microdilution method; settings: isolate F12, 18 h; in short: as §1
[14] = system: Staphylococcus aureus; assay: Bactericidal activity against Staphylococcus aureus isolate F7 derived from ulcer and furuncle after 18 hrs by broth microdilution method; settings: isolate F7, 18 h; in short: as §1
[15] = system: Staphylococcus aureus; assay: Bactericidal activity against Staphylococcus aureus isolate F1 derived from ulcer and furuncle after 18 hrs by broth microdilution method; settings: isolate F1, 18 h; in short: as §1
[16] = system: Staphylococcus aureus; assay: Bactericidal activity against Staphylococcus aureus isolate D12 derived from ulcer and furuncle after 18 hrs by broth microdilution method; settings: isolate D12, 18 h; in short: as §1
[17] = system: Staphylococcus aureus; assay: Bactericidal activity against Staphylococcus aureus isolate C19 derived from naso-pharynx after 18 hrs by broth microdilution method; settings: isolate C19, 18 h; in short: as §1
[18] = system: Staphylococcus aureus; assay: Bactericidal activity against Staphylococcus aureus isolate C8 derived from naso-pharynx after 18 hrs by broth microdilution method; settings: isolate C8, 18 h; in short: as §1
[19] = system: Staphylococcus aureus; assay: Bactericidal activity against Staphylococcus aureus isolate C7 derived from naso-pharynx after 18 hrs by broth microdilution method; settings: isolate C7, 18 h; in short: as §1
[20] = system: Staphylococcus aureus; assay: Bactericidal activity against Staphylococcus aureus isolate C4 derived from naso-pharynx after 18 hrs by broth microdilution method; settings: isolate C4, 18 h; in short: as §1
[21] = system: Staphylococcus aureus; assay: Antibacterial activity against Staphylococcus aureus isolate D20 derived from bone assessed as growth inhibition after 18 hrs by broth microdilution method; settings: isolate D20, 18 h; in short: as §2
[22] = system: Staphylococcus aureus; assay: Antibacterial activity against Staphylococcus aureus isolate D17 derived from bone assessed as growth inhibition after 18 hrs by broth microdilution method; settings: isolate D17, 18 h; in short: as §2
[23] = system: Staphylococcus aureus; assay: Antibacterial activity against Staphylococcus aureus isolate D15 derived from bone assessed as growth inhibition after 18 hrs by broth microdilution method; settings: isolate D15, 18 h; in short: as §2
[24] = system: Staphylococcus aureus; assay: Antibacterial activity against Staphylococcus aureus isolate D14 derived from bone assessed as growth inhibition after 18 hrs by broth microdilution method; settings: isolate D14, 18 h; in short: as §2
[25] = system: Staphylococcus aureus; assay: Antibacterial activity against Staphylococcus aureus isolate F12 derived from ulcer and furuncle assessed as growth inhibition after 18 hrs by broth microdilution method; settings: isolate F12, 18 h; in short: as §2
[26] = system: Staphylococcus aureus; assay: Antibacterial activity against Staphylococcus aureus isolate F7 derived from ulcer and furuncle assessed as growth inhibition after 18 hrs by broth microdilution method; settings: isolate F7, 18 h; in short: as §2
[27] = system: Staphylococcus aureus; assay: Antibacterial activity against Staphylococcus aureus isolate F1 derived from ulcer and furuncle assessed as growth inhibition after 18 hrs by broth microdilution method; settings: isolate F1, 18 h; in short: as §2
[28] = system: Staphylococcus aureus; assay: Antibacterial activity against Staphylococcus aureus isolate D12 derived from ulcer and furuncle assessed as growth inhibition after 18 hrs by broth microdilution method; settings: isolate D12, 18 h; in short: as §2
[29] = system: Staphylococcus aureus; assay: Antibacterial activity against Staphylococcus aureus isolate C19 derived from naso-pharynx assessed as growth inhibition after 18 hrs by broth microdilution method; settings: isolate C19, 18 h; in short: as §2
[30] = system: Staphylococcus aureus; assay: Antibacterial activity against Staphylococcus aureus isolate C8 derived from naso-pharynx assessed as growth inhibition after 18 hrs by broth microdilution method; settings: isolate C8, 18 h; in short: as §2
[31] = system: Staphylococcus aureus; assay: Antibacterial activity against Staphylococcus aureus isolate C7 derived from naso-pharynx assessed as growth inhibition after 18 hrs by broth microdilution method; settings: isolate C7, 18 h; in short: as §2
[32] = system: Staphylococcus aureus; assay: Antibacterial activity against Staphylococcus aureus isolate C4 derived from naso-pharynx assessed as growth inhibition after 18 hrs by broth microdilution method; settings: isolate C4, 18 h; in short: as §2

O=C1CN(/N=C/c2ccc([N+](=O)[O-])o2)C(=O)N1 [NITROFURANTOIN]
MBC [1]: 32 µg/mL (≈ 134 µM)
MBC [2]: 32 µg/mL (≈ 134 µM)
MBC [3]: 32 µg/mL (≈ 134 µM)
MBC ([4]; NCTC 8192, 18 h): 32 µg/mL (≈ 134 µM)
MIC [5]: 8 µg/mL (≈ 33.6 µM)
MIC [6]: 16 µg/mL (≈ 67.2 µM)
MIC [7]: 16 µg/mL (≈ 67.2 µM)
MIC ([8]; NCTC 8192, 18 h): 16 µg/mL (≈ 67.2 µM)

Cc1onc(-c2ccccc2)c1C(=O)N[C@@H]1C(=O)N2[C@@H]1SC(C)(C)[C@@H]2C(=O)O [OXACILLIN]
MBC [9]: 0.4 µg/mL (≈ 0.996 µM)
MBC [10]: 150 µg/mL (≈ 374 µM)
MBC [11]: 150 µg/mL (≈ 374 µM)
MBC [12]: 0.2 µg/mL (≈ 0.498 µM)
MBC [13]: 0.4 µg/mL (≈ 0.996 µM)
MBC [14]: 0.2 µg/mL (≈ 0.498 µM)
MBC [15]: 0.8 µg/mL (≈ 1.99 µM)
MBC [16]: 0.4 µg/mL (≈ 0.996 µM)
MBC [17]: 0.2 µg/mL (≈ 0.498 µM)
MBC [18]: 1.5 µg/mL (≈ 3.74 µM)
MBC [19]: 0.4 µg/mL (≈ 0.996 µM)
MBC [20]: 0.4 µg/mL (≈ 0.996 µM)
MIC [21]: 0.4 µg/mL (≈ 0.996 µM)
MIC [22]: 75 µg/mL (≈ 187 µM)
MIC [23]: 75 µg/mL (≈ 187 µM)
MIC [24]: 0.2 µg/mL (≈ 0.498 µM)
MIC [25]: 0.2 µg/mL (≈ 0.498 µM)
MIC [26]: 0.2 µg/mL (≈ 0.498 µM)
MIC [27]: 0.8 µg/mL (≈ 1.99 µM)
MIC [28]: 0.2 µg/mL (≈ 0.498 µM)
MIC [29]: 0.2 µg/mL (≈ 0.498 µM)
MIC [30]: 1.5 µg/mL (≈ 3.74 µM)
MIC [31]: 0.2 µg/mL (≈ 0.498 µM)
MIC [32]: 0.4 µg/mL (≈ 0.996 µM)
MBC [1]: 0.2 µg/mL (≈ 0.498 µM)
MBC [2]: 0.2 µg/mL (≈ 0.498 µM)
MBC [3]: 0.2 µg/mL (≈ 0.498 µM)
MBC [4]: inactive
MIC [5]: 0.2 µg/mL (≈ 0.498 µM)
MIC [6]: 0.2 µg/mL (≈ 0.498 µM)
MIC [7]: 0.2 µg/mL (≈ 0.498 µM)
MIC [8]: inactive

CN[C@H](CC(C)C)C(=O)N[C@H]1C(=O)N[C@@H](CC(N)=O)C(=O)N[C@H]2C(=O)N[C@H]3C(=O)N[C@H](C(=O)N[C@H](C(=O)O)c4cc(O)cc(O)c4-c4cc3ccc4O)[C@H](O)c3ccc(c(Cl)c3)Oc3cc2cc(c3O[C@@H]2O[C@H](CO)[C@@H](O)[C@H](O)[C@H]2O[C@H]2C[C@](C)(N)[C@H](O)[C@H](C)O2)Oc2ccc(cc2Cl)[C@H]1O [VANCOMYCIN]
MBC [9]: 75 µg/mL (≈ 51.8 µM)
MBC [10]: 75 µg/mL (≈ 51.8 µM)
MBC [11]: 75 µg/mL (≈ 51.8 µM)
MBC [12]: 75 µg/mL (≈ 51.8 µM)
MBC [13]: 10 µg/mL (≈ 6.9 µM)
MBC [14]: 35 µg/mL (≈ 24.2 µM)
MBC [15]: 75 µg/mL (≈ 51.8 µM)
MBC [16]: 75 µg/mL (≈ 51.8 µM)
MBC [17]: 75 µg/mL (≈ 51.8 µM)
MBC [18]: 75 µg/mL (≈ 51.8 µM)
MBC [19]: 35 µg/mL (≈ 24.2 µM)
MBC [20]: 10 µg/mL (≈ 6.9 µM)
MIC [21]: 75 µg/mL (≈ 51.8 µM)
MIC [22]: 75 µg/mL (≈ 51.8 µM)
MIC [23]: 75 µg/mL (≈ 51.8 µM)
MIC [24]: 75 µg/mL (≈ 51.8 µM)
MIC [25]: 10 µg/mL (≈ 6.9 µM)
MIC [26]: 35 µg/mL (≈ 24.2 µM)
MIC [27]: 75 µg/mL (≈ 51.8 µM)
MIC [28]: 75 µg/mL (≈ 51.8 µM)
MIC [29]: 75 µg/mL (≈ 51.8 µM)
MIC [30]: 75 µg/mL (≈ 51.8 µM)
MIC [31]: 35 µg/mL (≈ 24.2 µM)
MIC [32]: 10 µg/mL (≈ 6.9 µM)
MBC [1]: 3 µg/mL (≈ 2.07 µM)
MBC [2]: 3 µg/mL (≈ 2.07 µM)
MBC [3]: 1.5 µg/mL (≈ 1.04 µM)
MBC [4]: inactive
MIC [5]: 3 µg/mL (≈ 2.07 µM)
MIC [6]: 1.5 µg/mL (≈ 1.04 µM)
MIC [7]: 1.5 µg/mL (≈ 1.04 µM)
MIC [8]: inactive
